The source of these data is ChEMBL document CHEMBL1138110, “Microwave-assisted synthesis of N-alkylated benzotriazole derivatives: antimicrobial studies” (2006).

For assay [1], the system named is Aspergillus flavus. The assay can be described thus: Antifungal activity against Aspergillus flavus by disk diffusion method at 10 ug/disk. The assay is classed as functional, organism-based. In short, it runs like this: (§1)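 Fungi kept on potato dextrose agar at 28 °C. Conidia scraped from 5–15 day PDA cultures into water, cotton-filtered, and adjusted by hemocytometer to ~10^6 CFU/mL. Disks carried 10 µg; DMSO-only disks as negative control. Plates held at 4 °C ≥2 h, then 28 °C; inhibition zone diameter (mm) read after 48 h. Mean of three determinations.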

For assay [2], the system named is Aspergillus niger. The assay can be described thus: Antifungal activity against Aspergillus niger by disk diffusion method at 10 ug/disk. The assay is classed as functional, organism-based. A digest of the protocol: as §1
For orientation: Agar diffusion results depend on both activity and mobility in agar.

Assay [3] relates to Fusarium verticillioides. Nature of the assay: Antifungal activity against Fusarium moniliforme by disk diffusion method at 10 ug/disk. It counts as functional, organism-based. A digest of the protocol: as §1
For assay [4], the system named is Fusarium oxysporum. Nature of the assay: Antifungal activity against Fusarium oxysporum by disk diffusion method at 10 ug/disk. It counts as functional, organism-based. In short, it runs like this: as §1
Assay [5] concerns Trichoderma. The assay can be described thus: Antifungal activity against Trichoderma species by disk diffusion method at 10 ug/disk. It counts as functional, organism-based. In short, it runs like this:
as §1

Assay [6] deals with Trichoderma. Nature of the assay: Antifungal activity against Trichoderma species by disk diffusion method at 25 ug/disk. It counts as functional. The settings on record: read-out: IZ. A digest of the protocol:
(§2)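 Fungi kept on potato dextrose agar at 28 °C; conidia scraped from 5–15 day PDA cultures into distilled water, filtered through sterile cotton, resuspended, adjusted by hemocytometer to about 10^6 CFU/mL. Paper disks bore 25 µg compound, 10 µg nystatin reference, or DMSO alone. Plates at 4 °C ≥2 h, then 28 °C; zone diameter (mm) read at 48 h; mean of three determinations.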

Assay [7] has as its system Fusarium verticillioides. The assay can be described thus: Antifungal activity against Fusarium moniliforme by disk diffusion method at 25 ug/disk. The assay is classed as functional. The settings on record: read-out: IZ. In short, it runs like this:
as §2

Assay [8] deals with Aspergillus niger. The assay can be described thus: Antifungal activity against Aspergillus niger by disk diffusion method at 25 ug/disk. It counts as functional. Particulars: read-out: IZ. In short, it runs like this: as §2
Assay [9] deals with Aspergillus flavus. Nature of the assay: Antifungal activity against Aspergillus flavus by disk diffusion method at 25 ug/disk. The settings on record: read-out: IZ. The assay is classed as functional. A digest of the protocol: as §2
The subject of assay [10] is Fusarium oxysporum. The assay can be described thus: Antifungal activity against Fusarium oxysporum by disk diffusion method at 25 ug/disk. The assay is classed as functional. Particulars: read-out: IZ. In short, it runs like this:
as §2

Assay [11] deals with Bacillus subtilis. Nature of the assay: Antibacterial activity against Bacillus subtilis by disk diffusion method at 25 ug/disk. It counts as functional. The settings on record: read-out: IZ. In short, it runs like this: (§3)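 Bacteria kept on LB agar, grown in LB broth, spun 10,000 rpm 5 min, pellet taken up in double-distilled water, density set by hemocytometer to about 10^4 CFU/mL for plate inoculation. Paper disks carried 25 µg test compound or 10 µg streptomycin/tetracycline reference; DMSO-only disks as negative control. Plates held at 4 °C ≥2 h, then 28 °C; inhibition zone diameter (mm) read at 24 h; mean of three determinations.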

Assay [12] relates to Xanthomonas campestris. Nature of the assay: Antibacterial activity against Xanthomonas campestris pvs by disk diffusion method at 25 ug/disk. It counts as functional. The settings on record: read-out: IZ. In short, it runs like this:
as §3

Assay [13] deals with Xanthomonas oryzae. The assay can be described thus: Antibacterial activity against Xanthomonas oryzae by disk diffusion method at 25 ug/disk. It counts as functional. Particulars: read-out: IZ.
In assay [14] the test system is Escherichia coli. Nature of the assay: Antibacterial activity against Escherichia coli by disk diffusion method at 25 ug/disk. The assay is classed as functional. Particulars: read-out: IZ. In short, it runs like this: as §3
Assay [15] has as its system Pseudomonas fluorescens. The assay can be described thus: Antibacterial activity against Pseudomonas fluorescens by disk diffusion method at 25 ug/disk. It counts as functional. The settings on record: read-out: IZ. In short, it runs like this: as §3
Assay [16] concerns Pseudomonas fluorescens. The assay can be described thus: Antibacterial activity against Pseudomonas fluorescens by disk diffusion method at 10 ug/disk. It counts as functional. Particulars: read-out: IZ.
Assay [17] concerns Bacillus subtilis. The assay can be described thus: Antibacterial activity against Bacillus subtilis by disk diffusion method at 10 ug/disk. Particulars: read-out: IZ. The assay is classed as functional.
Assay [18] relates to Escherichia coli. Nature of the assay: Antibacterial activity against Escherichia coli by disk diffusion method at 10 ug/disk. The assay is classed as functional. The settings on record: read-out: IZ. In short, it runs like this:
as §3

The test system of assay [19] is Xanthomonas campestris. The assay can be described thus: Antibacterial activity against Xanthomonas campestris pvs by disk diffusion method at 10 ug/disk. The assay is classed as functional. Particulars: read-out: IZ.
For assay [20], the system named is Xanthomonas oryzae. The assay can be described thus: Antibacterial activity against Xanthomonas oryzae by disk diffusion method at 10 ug/disk. It counts as functional. Particulars: read-out: IZ.

Counter-ions that a name gives are not always drawn.

As to NYSTATIN, the inhibition zone (IZ) in assay [1] turned out to be 10 mm; in assay [2] it was 8 mm; in assay [3] it was 12 mm; in [4] it was 14 mm; in assay [5] it was 16 mm.

Consider `N#Cc1ccccc1-c1ccc(Cn2nnc3ccccc32)cc1`, for which the zone of inhibition at 25 µg/disc in [6] was found to be 18 mm; in assay [7], 17 mm; in assay [8], 14 mm; in assay [9], 17 mm; in [10], 20 mm; in assay [11], 16 mm. The zone of inhibition at 25 µg/disc in assay [12] was 16 mm; in assay [13], 15 mm; in assay [14] it was 18 mm; in assay [15] it was 21 mm.

As to `CN[C@@H]1[C@H](O[C@H]2[C@H](O[C@H]3[C@H](O)[C@@H](O)[C@H](N=C(N)N)[C@@H](O)[C@@H]3N=C(N)N)O[C@@H](C)[C@]2(O)C=O)O[C@@H](CO)[C@H](O)[C@H]1O` [STREPTOMYCIN SULFATE], the zone of inhibition at 10 µg/disc in assay [16] amounted to 18 mm; in assay [17] it was 12 mm; in assay [18], 14 mm.

For the compound `CCCn1nnc2ccccc21`, the zone of inhibition at 25 µg/disc was found to be 1 mm in assay [6]; 4 mm in assay [7]; 5 mm in [8]; 4 mm in [9]; 6 mm in [10]; 6 mm in assay [11]. Also, the zone of inhibition at 25 µg/disc came to 3 mm in [12], 2 mm in assay [13], 4 mm in assay [14] and 1 mm in [15].

Consider `COc1cc(Br)c(Cn2nnc3ccccc32)cc1OC`, for which the zone of inhibition at 25 µg/disc in assay [6] worked out at 16 mm; in assay [7], 13 mm; in assay [8], 9 mm; in assay [9] it was 10 mm; in [10], 14 mm; in assay [11], 12 mm. The zone of inhibition at 25 µg/disc in [12] amounted to 12 mm; in assay [14], 15 mm; in assay [15], 18 mm.

`CCCCn1nnc2ccccc21`: the zone of inhibition at 25 µg/disc was 15 mm in assay [6]; 12 mm in assay [7]; 8 mm in assay [8]; 11 mm in assay [9]; 14 mm in assay [10]; 13 mm in [11]. For the same compound, the zone of inhibition at 25 µg/disc was found to be 12 mm in assay [12], 12 mm in assay [13], 14 mm in assay [14] and 19 mm in assay [15].

`Cc1cc2c(cc1Cn1nnc3ccccc31)OCO2`: the zone of inhibition at 25 µg/disc in assay [6] stood at 20 mm; in [7], 18 mm; in assay [8] it was 16 mm; in [9], 19 mm; in [10], 22 mm; in assay [11] it was 18 mm. The zone of inhibition at 25 µg/disc was 18 mm in assay [12], 19 mm in assay [13], 20 mm in assay [14] and 22 mm in assay [15].

In the case of `O=[N+]([O-])c1ccc(Cn2nnc3ccccc32)cc1`, the zone of inhibition at 25 µg/disc in assay [6] amounted to 11 mm; in assay [7], 8 mm; in [8], 5 mm; in assay [9], 7 mm; in assay [10] it was 9 mm; in [11], 6 mm. The zone of inhibition at 25 µg/disc in [12] came out at 4 mm; in assay [14], 7 mm; in assay [15], 8 mm.

Regarding `O=C(Cn1nnc2ccccc21)c1ccc(Cl)cc1`, the zone of inhibition at 25 µg/disc in assay [6] came to 2 mm; in assay [7], 3 mm; in assay [8], 4 mm; in assay [9] it was 5 mm; in assay [10], 6 mm; in assay [11] it was 6 mm. Further, the zone of inhibition at 25 µg/disc in assay [12] was determined as 4 mm; in assay [13], 2 mm; in [14] it was 5 mm; in [15], 3 mm.

`CN(C)[C@@H]1C(O)=C(C(N)=O)C(=O)[C@@]2(O)C(O)=C3C(=O)c4c(O)cccc4[C@@](C)(O)[C@H]3C[C@@H]12` [TETRACYCLINE]: the values for the zone of inhibition at 10 µg/disc in assay [19] and in assay [20] were 12 mm and 11 mm, respectively.
